CAL PDZ FP-1 = blocks peptide binding to human CAL PDZ domain. Q9HD26. purified CAL PDZ, TMR-peptide fluorescence polarization, 1 h. inhibition, % at 20 µM. 330,000 tested, 0.02% active. AID 504414;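 active = highest replicate inhibition of at least 40%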
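material = purified tagged CAL PDZ domain construct (CerCALP) | buffer or medium = sodium phosphate/NaCl buffer pH 7.4 with TCEP, IgG, Thesit | reagent = TMR-labelled reporter peptide T*-PRC34 bound in PDZ groove | incubation = 1 h room-temperature incubation prior to read | measured by = fluorescence polarization (mP) | evaluation = percent inhibition from loss of millipolarization | control set = unlabelled peptide and DMSO controls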
Vif imaging = blocks HIV Vif function. inhibition, % at 7.49 µM. HEK293T cells, Vif self-association by quenched fluorescence, imaging, 24 h. 340,000 tested, 0.35% active; in the data active = inhibition above about 50%, passing the limit was not always enough
CAL PDZ FP-2 = inhibitors of human CAL PDZ peptide binding | 300,000 tested, 0.92% active | purified CAL PDZ, TMR-peptide fluorescence polarization, 1 h | inhibition, % at 24.9 µM | AID 602252 | Q9HD26;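 active = mean inhibition of at least 30% with at least half of replicates also reaching 30%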
N-glyco inh = N-linked glycosylation inhibition. reporter increase, % at 12.5 µM. 360,000 tested, 0.23% active. D54 ERlucT glycosylation luciferase reporter, 24 h; percent of 100 nM tunicamycin response;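 active = mean luciferase reporter signal, scaled so untreated is 0 and the glycosylation-blocking control 100, at or above a set limit in every replicate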;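 note: luciferase carries N-glycosylation sites so blocking glycosylation raises the light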
CDK5 p35 inh = blocks human CDK5/p35 kinase activity; Q00535+Q15078; AID 488839; Recombinant CDK5/p35, ADP-Glo luminescence, 60 min; 330,000 tested, 0.01% active; inhibition, % at 10 µM;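 active = highest replicate inhibition of at least 50% and at least 75% of replicates reaching 50%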
Target sequence (Q00535 whole entry, looked up): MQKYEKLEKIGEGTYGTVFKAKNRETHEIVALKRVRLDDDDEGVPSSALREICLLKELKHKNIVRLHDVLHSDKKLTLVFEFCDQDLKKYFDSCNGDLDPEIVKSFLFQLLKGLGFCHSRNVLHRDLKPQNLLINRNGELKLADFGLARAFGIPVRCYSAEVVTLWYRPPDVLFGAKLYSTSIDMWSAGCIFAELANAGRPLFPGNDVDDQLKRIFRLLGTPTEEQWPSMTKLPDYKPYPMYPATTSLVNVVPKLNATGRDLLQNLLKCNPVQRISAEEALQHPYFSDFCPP
Target sequence (Q15078 whole entry, looked up): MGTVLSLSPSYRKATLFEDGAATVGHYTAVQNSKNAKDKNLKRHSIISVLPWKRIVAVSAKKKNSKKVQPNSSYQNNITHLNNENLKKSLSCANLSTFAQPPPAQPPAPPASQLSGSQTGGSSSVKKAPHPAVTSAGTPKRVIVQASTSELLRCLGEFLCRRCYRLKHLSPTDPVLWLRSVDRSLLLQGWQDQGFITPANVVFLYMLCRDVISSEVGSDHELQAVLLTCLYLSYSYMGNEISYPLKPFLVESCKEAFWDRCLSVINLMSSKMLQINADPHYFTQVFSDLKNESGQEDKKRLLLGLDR
PvdQ inh = blocks Pseudomonas aeruginosa PvdQ acylase activity; purified PvdQ acylase, fluorescence plate reader; inhibition, % at 10 µM; 340,000 tested, 0.063% active; in the data active = inhibition above about 30%, passing the limit was not always enough
Numbers stand for hits; – = inactive; · = not tested or not shown. The list is not random: actives were taken first. Their share in the collection is about 1.4%.

SMILES	CAL PDZ FP-1	Vif imaging	CAL PDZ FP-2	N-glyco inh	CDK5 p35 inh	PvdQ inh
CCOP(=O)(OCC)C(O)c1ccc(Br)cc1 (stereo not given)	–	–	–	–	·	–
COc1cc(C2c3cc4c(cc3CC3COC(=O)C32)OCO4)cc(OC)c1OC (stereo not given)	–	87	–	–	–	–
Cc1ccc(N2Cc3ccccc3C2=N)cc1[N+](=O)[O-]	–	–	–	–	–	–
COC1/C=C/C=C(\C)Cc2cc(O)c(Cl)c(c2)N(C)C(=O)CC(OC(=O)C(C)C)C2(C)OC2C(C)C2CC1(O)NC(=O)O2 (stereo not given)	–	64	–	–	–	–
c1ccc2c(c1)Sc1ccccc1N2CC1CN2CCC1CC2 (stereo not given)	–	53	–	–	–	–
CN1CCN(c2ccc([N+](=O)[O-])c3no[n+]([O-])c23)CC1	–	–	–	–	–	–
CN(C)c1ccc(C=C2C(=O)NC(=O)NC2=O)cc1	–	–	–	–	–	–
COC(=O)C1=C(c2ccc(F)cc2F)C[C@@H]2CC[C@H]1N2C(=O)N1CCC(C)CC1	–	–	–	–	–	–
CC/C(=N\N1CCN(C)CC1)c1c(O)[nH]c(=O)[nH]c1=O	–	–	–	–	–	–
COP(=S)(OC)SCn1nnc2ccccc2c1=O	–	–	·	–	–	–
COC1C(O)C(C)OC(OC2C(Oc3cccc4c(O)c5c(=O)oc6ccc(C)c7c(=O)oc(c34)c5c67)OC(C)C(O)C2O)C1O (stereo not given)	–	51	–	43	–	–
COc1ccc(Nc2ncc(C(=O)N3CCC4(CC3)OCCO4)c3ccccc23)cc1	–	–	80	–	–	–
CCOP(=O)(OCC)C(O)c1ccc(N(C)C)cc1 (stereo not given)	–	–	30	–	–	–
COc1ccc(CC(=O)Nc2ccc(C#N)c(Cl)c2)cc1S(=O)(=O)N1CCOCC1	–	–	–	–	–	–
CC12CC[C@H]3[C@@H](CCC4(O)C[C@H](O)CCC34/C=N/NC(=O)c3ccccc3[N+](=O)[O-])C1(O)CCC2C1=CC(=O)OC1 (stereo not given in full)	–	–	–	30	–	–
CN1CC(C(=O)c2cccc(C(F)(F)F)c2)C(c2ccc(Cl)cc2)C1 (stereo not given)	–	–	59	–	–	–
O=[N+]([O-])c1ccc2c(c1)C(c1ccccc1)=NCCN2	–	–	33	–	–	–
C=C1C(=O)O[C@@H]2C[C@@H](C)[C@@H]3C4OC4C(=O)[C@@]3(C)[C@@H](O)[C@H]12 (stereo not given in full)	–	41	–	–	–	–
C/C(=N\N1CCCCCC1)c1c(O)n(-c2ccc(C)cc2)c(=O)[nH]c1=O	–	68	–	–	–	–
CCC1CN1P(=O)(c1ccccc1)N1CC1CC (stereo not given)	–	–	113	–	–	–
Cc1cc(C)nc(N2Cc3ccccc3C2=N)n1	–	–	·	37	–	–
CCCC(C)n1[nH]c(=O)c2c1NC(=O)CSC2c1ccccc1 (stereo not given)	–	–	–	–	–	–
CN(C)c1ccc(C=C2C(=O)NC(=S)NC2=O)cc1	–	–	185	–	–	–
Cc1ccc(-c2nc(N(C)C3CCN(C)CC3)c3ccccc3n2)cc1	–	·	–	49	–	–
CCc1ccc(C2=NN(CCC(=O)N3CCC4(CC3)OCCO4)C(=O)CC2)cc1	–	–	–	–	–	–
SMILES	CAL PDZ FP-1	Vif imaging	CAL PDZ FP-2	N-glyco inh	CDK5 p35 inh	PvdQ inh
COc1ccc(C(CNC(=O)Cc2ccc(Cl)c(Cl)c2)N2CCCCC2)cc1 (stereo not given)	–	–	61	–	–	–
CN1CCC(N(C)c2ncnc3ccc(Br)cc23)CC1	–	–	–	–	–	–
COc1cc(/C=C2\C(=O)NC(=O)N(c3ccccc3)C2=O)c([N+](=O)[O-])cc1OC	46	–	–	–	–	–
CC12CN3CCN(C1)CC(C)(C3)C2=NN	–	–	–	–	–	–
O=[N+]([O-])c1ccc(N(CCO)CCO)c2c1no[n+]2[O-]	·	61	·	–	·	·
CC/C(CC(c1ccccc1)c1c(O)c2ccccc2oc1=O)=N\NC(N)=S (stereo not given)	–	–	65	–	–	–
C1CCC2S[C@H]3CCCCC3NC2C1 (stereo not given in full)	–	–	58	–	–	–
O=[N+]([O-])c1ccc(-c2ccccc2)c([As](=O)(O)O)c1	–	·	·	–	–	–
COc1ccc(NC(=O)N2CCC3(CC2)OCCO3)cc1	–	–	–	–	–	–
COc1cc(C2c3cc4c(c(O)c3CC3COC(=O)C32)OCO4)cc(OC)c1OC (stereo not given)	–	–	–	–	–	–
